{"data": "Measurements gathered from unrelated publications", "target": "D(3) dopamine receptor (DRD3, Homo sapiens, UniProt P35462)", "method": "radioligand", "note": "Compare with care: the assays were run in different laboratories."}
{"SMILES": "O=C1c2ccccc2CCN1CCCCN1CCN(c2cccc(Cl)c2Cl)CC1", "effect on": "ligand displacement", "Ki": "1 nM"}
{"SMILES": "CCCCN1CCC(COC(=O)c2ccc(N)c(OCF)c2)CC1", "effect on": "cell-free assay", "Ki": "3090 nM"}
{"SMILES": "CC1Cc2ccccc2N1C(=O)NCCCCN(C)[C@H]1CNc2ccccc2C1 (stereo partly drawn)", "effect on": "ligand displacement", "setting": "cell membranes", "Ki": "274 nM"}
{"SMILES": "COc1ccc2c(c1)C(=O)N(CCN1CCN(c3ccccc3OC)CC1)C2", "effect on": "ligand displacement", "Ki": "208 nM"}
{"SMILES": "COc1ccc(CCC2=NCCN2CCc2ccccc2)cc1", "effect on": "ligand displacement", "Ki": "> 10000 nM"}
{"SMILES": "CN(C[C@@H]1C[C@H]1CCNC(=O)c1cc2ccccc2[nH]1)[C@@H]1Cc2cccc3[nH]c(=O)n(c23)C1", "effect on": "ligand displacement", "setting": "cell membranes", "Ki": "54.6 nM"}
{"SMILES": "Oc1cccc(CCC2=NCCN2CCc2ccccc2)c1", "effect on": "ligand displacement", "Ki": "> 10000 nM"}
{"SMILES": "C[C@@H]1Cc2ccccc2N1C(=O)NCCCCN(C)[C@@H]1Cc2cccc3[nH]c(=O)n(c23)C1", "effect on": "ligand displacement", "setting": "cell membranes", "Ki": "300 nM"}
{"SMILES": "CCN(CC)c1ccc(C2Nc3ccc(C(=O)c4ccccc4)cc3NC3=C2C(=O)CC(C)(C)C3)cc1 (stereo not drawn)", "effect on": "cell-free assay", "Ki": "> 10000 nM"}
{"SMILES": "Oc1ccc(CCC2=NCCN2CCc2ccccc2)cc1", "effect on": "ligand displacement", "Ki": "832 nM"}
{"SMILES": "CCOc1c(O)cc(Br)c2c1CN1CCc3cc(OCC(F)F)c(O)cc3[C@@H]1C2", "effect on": "cell-free assay", "Ki": "1910 nM"}
{"SMILES": "COc1ccccc1N1CCN(CCCCNC(=O)c2cc3cc(OCCF)ccc3[nH]2)CC1", "effect on": "cell-free assay", "Ki": "0.4 nM"}
